Data as given in ChEMBL document CHEMBL1629413, “Hirsutalins A-H, eunicellin-based diterpenoids from the soft coral Cladiella hirsuta” (J Nat Prod, 2010).

What was measured:
[1] = Cytotoxicity against human Hep3B cells by MTT assay; assay type: functional, cell-based, Hep 3B2
Outline: (§1)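 Tumor cell lines from ATCC. Viability measured by MTT colorimetric method in duplicate, with doxorubicin as positive control. Read-out reported as IC50.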

Ca9-22 = assay: Cytotoxicity against human Ca9-22 cells by MTT assay; assay type: functional, cell-based; outline: as §1
A549 = assay: Cytotoxicity against human A549 cells by MTT assay; assay type: functional, cell-based; outline: as §1
MDA-MB-231 = assay: Cytotoxicity against human MDA-MB-231 cells by MTT assay; assay type: functional, cell-based; outline: as §1
HepG2 = assay: Cytotoxicity against human HepG2 cells by MTT assay; assay type: functional, cell-based; outline: as §1
MCF7 = assay: Cytotoxicity against human MCF7 cells by MTT assay; assay type: functional, cell-based; outline: as §1
RAW264.7 [2] = assay: Antiinflammatory activity in mouse RAW264.7 cells assessed as accumulation of LPS-induced iNOS at 10 uM by immunoblot analysis; assay type: functional
Outline: (§2)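 RAW264.7 macrophages (ATCC) stimulated with LPS, with test compound at 10 μM. iNOS and COX-2 protein levels measured by western blotting. Levels expressed as % of cells treated with LPS alone.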

RAW264.7 [3] = assay: Antiinflammatory activity in mouse RAW264.7 cells assessed as accumulation of LPS-induced COX-2 at 10 uM by immunoblot analysis; assay type: functional; outline: as §2

Question: With C=C1C[C@H]2O[C@H]([C@@H]3[C@@H]([C@@H](C)COC(=O)CCC)CC=C(C)[C@@H]32)[C@](C)(OC(=O)[C@H](O)CC)CC[C@@H]1O [HIRSUTALIN A] as the molecule, how does the IC50 [1] read?
Answer: Its IC50 is 29 µM.

Question: What about the IC50 (Ca9-22) of the same molecule?
Answer: The IC50 was 35 µM.

Question: And the IC50 (A549)?
Answer: The IC50 was 28 µM.

Question: Which IC50 [1] does the source give for CCCC(=O)O[C@]1(C)CC[C@H](O)[C@@](C)(O)C[C@H]2O[C@@H]1[C@H]1[C@@H]2C(C)=CC[C@@H]1C(C)C [HIRSUTALIN E] here?
Answer: The IC50 was 14 µM.

Question: What about the IC50 (Ca9-22) of the same molecule?
Answer: Its IC50 is 34 µM.

Question: And the IC50 (MDA-MB-231)?
Answer: Its IC50 is 41 µM.

Question: What about the IC50 (HepG2) of the same molecule?
Answer: The IC50 was 4.7 µM.

Question: What about the IC50 (A549) of the same molecule?
Answer: Its IC50 is 34 µM.

Question: And the IC50 (MCF7)?
Answer: Its IC50 is 35 µM.

Question: With C=C1CC[C@H]([C@@H](C)CO)[C@@H]2[C@H]1C(=O)C[C@@](C)(O)[C@H]1CC[C@@](C)(OC(=O)C(CC)OC(=O)CCC)[C@@H]2O1 (some centres not stated) [HIRSUTALIN F] as the molecule, how does the IC50 [1] read?
Answer: Its IC50 is 29 µM.

Question: And the IC50 (HepG2)?
Answer: Its IC50 is 29 µM.

Question: What about the IC50 (MCF7) of the same molecule?
Answer: The IC50 was 32 µM.

Question: With C=C1CC[C@H]([C@@H](C)COC(C)=O)[C@@H]2[C@H]1[C@H]1C[C@](C)(O)[C@@H](O)CC[C@@](C)(OC(=O)CCC)[C@@H]2O1 [HIRSUTALIN H] as the molecule, how does the Activity (RAW264.7 [2]) read?
Answer: The Activity was 32.3%.

Question: For C=C1CC[C@H]([C@@H](C)CO)[C@@H]2[C@H]1[C@H]1CC(=C)[C@@H](O)CC[C@@](C)(OC(=O)C(CC)OC(=O)CCC)[C@@H]2O1 (some centres not stated) [HIRSUTALIN C], which Activity (RAW264.7 [2]) is on record?
Answer: The Activity was 43.6%.

Question: For C=C1CC[C@H]([C@@H](C)CO)[C@@H]2[C@H]1[C@H]1CC(=C)[C@@H](O)CC[C@@](C)(OC(=O)C(CC)OC(C)=O)[C@@H]2O1 (some centres not stated) [HIRSUTALIN D], which Activity (RAW264.7 [2]) is on record?
Answer: The Activity was 3.3%.

Question: Which Activity (RAW264.7 [2]) does the source give for C=C1CC[C@H]([C@@H](C)COC(C)=O)[C@@H]2[C@H]1[C@H]1CC(=C)[C@@H](O)CC(OC(=O)C(CC)OC(=O)CCC)[C@@](C)(O)[C@@H]2O1 (some centres not stated) [HIRSUTALIN B] here?
Answer: The Activity was 6.8%.

Question: And the Activity (RAW264.7 [3])?
Answer: Its Activity is 49%.
